Data on eight compounds can be found in ChEMBL document CHEMBL1130082, “5,6-Cis-penems: broad-spectrum anti-methicillin-resistant Staphylococcus aureus beta-lactam antibiotics” (1997).

Values after ≈ are worked out from the molar mass of the structure shown.

Holding throughout (assay type): functional
Experiment [1] deals with Bacillus subtilis. As to the kind of experiment: Minimum inhibitory concentration was determined in heart infusion agar medium against Bacillus subtilis ATCC 6633. Summed up:
(§1)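 Agar dilution on heart infusion agar, inoculum 10^6 cells/mL, incubated 24 h at 37 °C; the MIC is read as the lowest concentration that inhibits growth.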

The subject of experiment [2] is Citrobacter freundii. Kind of experiment: Minimum inhibitory concentration was determined in heart infusion agar medium against […] organism Citrobacter freundii GN7391. The method in brief:
as §1

Experiment [3] concerns Enterococcus faecalis. As to the kind of experiment: Minimum inhibitory concentration was determined in heart infusion agar medium against Enterococcus faecalis ATCC 19433. Summed up:
as §1

Experiment [4] concerns Enterobacter cloacae. As to the kind of experiment: Minimum inhibitory concentration was determined in heart infusion agar medium against […] organism Enterobacter cloacae NTCC9394. The method in brief:
as §1

Experiment [5] relates to Escherichia coli. As to the kind of experiment: Minimum inhibitory concentration was determined in heart infusion agar medium against Escherichia coli NIHJ JC-2. Summed up:
as §1

Experiment [6] deals with Escherichia coli. Kind of experiment: Minimum inhibitory concentration was determined in heart infusion agar medium against […] organism Escherichia coli KC-14/RGN 823. Summed up: as §1
In experiment [7] the test system is Klebsiella pneumoniae. Kind of experiment: Minimum inhibitory concentration was determined in heart infusion agar medium against Klebsiella pneumoniae PCI 602. The method in brief:
as §1

Experiment [8] relates to Pseudomonas aeruginosa. As to the kind of experiment: Minimum inhibitory concentration was determined in heart infusion agar medium against Pseudomonas aeruginosa PAO-1. Summed up: as §1
Experiment [9] deals with Proteus vulgaris. As to the kind of experiment: Minimum inhibitory concentration was determined in heart infusion agar medium against Proteus vulgaris GN 7919. Summed up: as §1
The test system of experiment [10] is Serratia marcescens. As to the kind of experiment: Minimum inhibitory concentration was determined in heart infusion agar medium against Serratia marcescens IAM 1136. The method in brief:
as §1

Experiment [11] relates to Staphylococcus aureus. Kind of experiment: Minimum inhibitory concentration was determined in heart infusion agar medium against Staphylococcus aureus 209P JC-1. The method in brief: as §1
Experiment [12] concerns Staphylococcus aureus. As to the kind of experiment: Minimum inhibitory concentration was determined in heart infusion agar medium against Staphylococcus aureus(MRSA). The method in brief:
as §1

With `C[C@@H](O)[C@H]1C(=O)N2C(C(=O)O)=C([C@H]3CCCO3)S[C@H]12` [FAROPENEM], the minimal inhibitory concentration (MIC) – broadly, the smallest concentration in the dilution series that meets the test's criterion for growth inhibition – in experiment [1] is 0.05 µg/mL (≈ 0.175 µM); in experiment [2], more than 100 µg/mL; in experiment [3], 0.39 µg/mL (≈ 1.37 µM); in [4] it was 100 µg/mL (≈ 350 µM); in [5], 0.78 µg/mL (≈ 2.73 µM); in experiment [6], 25 µg/mL (≈ 87.6 µM). Further, the minimum inhibitory concentration (MIC) in experiment [7] is 0.78 µg/mL (≈ 2.73 µM); in experiment [8], more than 100 µg/mL; in [9], 1.56 µg/mL (≈ 5.47 µM); in experiment [10], 25 µg/mL (≈ 87.6 µM); in experiment [11], 0.78 µg/mL (≈ 2.73 µM); in experiment [12], 25 µg/mL (≈ 87.6 µM).

Turning to `CC[C@H](O)[C@@H]1C(=O)N2C(C(=O)[O-])=C(S[C@@H]3CCNC3)S[C@H]12.[Na+]`, the MIC in experiment [1] was 0.05 µg/mL; in [2], 6.25 µg/mL; in experiment [3] it was 1.56 µg/mL; in experiment [4] it was 0.78 µg/mL; in experiment [5], 0.2 µg/mL; in experiment [6], 0.78 µg/mL. The MIC was 0.39 µg/mL in experiment [7]; 12.5 µg/mL in experiment [8]; 0.78 µg/mL in experiment [9]; 3.13 µg/mL in [10]; 0.1 µg/mL in experiment [11]; 3.13 µg/mL in experiment [12].

Regarding `CC[C@H](O)[C@@H]1C(=O)N2C(C(=O)[O-])=C([C@H]3CCCO3)S[C@H]12.[Na+]`, the minimum inhibitory concentration (MIC) was 0.05 µg/mL in experiment [1]; more than 100 µg/mL in [2]; 0.39 µg/mL in experiment [3]; more than 100 µg/mL in [4]; 3.13 µg/mL in [5]; more than 100 µg/mL in experiment [6]. The MIC in [7] was 1.56 µg/mL; in [8] it was more than 100 µg/mL; in [9], 1.56 µg/mL; in [10] it was 25 µg/mL; in experiment [11], 0.39 µg/mL; in experiment [12], 6.25 µg/mL.

For the compound `CC[C@H](O)[C@@H]1C(=O)N2C(C(=O)[O-])=C(S[C@@H]3CCN(CC(=O)c4ccccc4)C3)S[C@H]12.[Na+]`, the minimum inhibitory concentration (MIC) is less than 0.025 µg/mL in [1]; 6.25 µg/mL in experiment [2]; 0.78 µg/mL in [3]; 0.39 µg/mL in experiment [4]; 0.2 µg/mL in experiment [5]; 0.78 µg/mL in experiment [6]. Also, the minimal inhibitory concentration (MIC) in experiment [7] is 0.1 µg/mL; in experiment [8], 6.25 µg/mL; in experiment [9], 0.78 µg/mL; in experiment [10] it was 1.56 µg/mL; in [11] it was 0.1 µg/mL; in experiment [12], 3.13 µg/mL.

Consider `CC(O)[C@H]1C(=O)N2C(C(=O)O)=C(SCCNC=N)C[C@H]12` (single isomer, unassigned) [IMIPENEM ANHYDROUS], for which the MIC in experiment [1] was less than 0.025 µg/mL; in experiment [2], 0.39 µg/mL (≈ 1.3 µM); in experiment [3], 0.78 µg/mL (≈ 2.61 µM); in experiment [4], 0.2 µg/mL (≈ 0.668 µM); in experiment [5] it was 0.2 µg/mL (≈ 0.668 µM); in experiment [6], 0.1 µg/mL (≈ 0.334 µM). Also, the MIC in experiment [7] was 0.2 µg/mL (≈ 0.668 µM); in experiment [8], 1.56 µg/mL (≈ 5.21 µM); in experiment [9], 3.13 µg/mL (≈ 10.5 µM); in [10], 0.78 µg/mL (≈ 2.61 µM); in [11], less than 0.025 µg/mL; in experiment [12] it was more than 100 µg/mL.

Regarding `C[C@@H](O)[C@H]1C(=O)N2C(C(=O)[O-])=C([C@H]3CCCO3)S[C@H]12.[Na+]` [FAROPENEM SODIUM], the MIC in [1] is less than 0.025 µg/mL; in experiment [2], 25 µg/mL; in experiment [3], 0.78 µg/mL; in [4], 1.56 µg/mL; in experiment [5], 0.1 µg/mL; in experiment [6] it was 0.1 µg/mL. Besides, the minimal inhibitory concentration (MIC) is 0.2 µg/mL in experiment [7]; more than 100 µg/mL in [8]; 3.13 µg/mL in experiment [9]; 6.25 µg/mL in experiment [10]; 0.05 µg/mL in experiment [11]; more than 100 µg/mL in experiment [12].

For `CC[C@@H](O)[C@H]1C(=O)N2C(C(=O)[O-])=C([C@H]3CCCO3)S[C@H]12.[Na+]`, the minimum inhibitory concentration (MIC) in experiment [1] is 0.78 µg/mL; in experiment [2] it was more than 100 µg/mL; in experiment [3] it was 25 µg/mL; in experiment [4] it was more than 100 µg/mL; in experiment [5] it was 100 µg/mL; in experiment [6], 12.5 µg/mL. In addition, the MIC in [7] is 12.5 µg/mL; in [8] it was more than 100 µg/mL; in experiment [9], 25 µg/mL; in experiment [10] it was more than 100 µg/mL; in experiment [11], 0.78 µg/mL; in [12], more than 100 µg/mL.

For the compound `CC[C@H](O)[C@@H]1C(=O)N2C(C(=O)[O-])=C(c3ccccc3)S[C@H]12.[Na+]`, the MIC in experiment [1] was 0.2 µg/mL; in [2], more than 100 µg/mL; in experiment [3] it was 0.2 µg/mL; in experiment [4], more than 100 µg/mL; in experiment [5], 25 µg/mL; in experiment [6] it was 50 µg/mL. The MIC in experiment [7] came out at 6.25 µg/mL; in [8], 100 µg/mL; in experiment [9], 1.56 µg/mL; in experiment [10] it was 50 µg/mL; in experiment [11], 0.78 µg/mL; in experiment [12] it was 12.5 µg/mL.
